Data: ChEMBL document CHEMBL4732114, “Design and structural optimization of novel 2H-benzo[h]chromene derivatives that target AcrB and reverse bacterial multidrug resistance” (Eur J Med Chem, 2021)
In brackets after ≈: the same amount, converted by molar mass. Activity calls are given as the source filed them. The rule behind the calls is not given here.

How the values were obtained:
Escherichia coli = experiment: Antibacterial activity against multidrug-resistant Escherichia coli BW25113 harboring AcrB deletion mutant by two-fold broth dilution method; assay type: functional
Summary of the method: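 Two-fold broth dilution MIC against an isogenic BW25113 strain with AcrB deleted, run alongside the AcrB-expressing parent. The test was done to define sub-inhibitory levels for later checkerboard work.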

[1] = target: T1, Multidrug efflux pump subunit AcrB (Escherichia coli (strain K12)) (UniProt P31224); experiment: Inhibition of AcrB in multidrug-resistant Escherichia coli BW25113 assessed as potentiation of erythromycin-induced antibacterial activity by measuring erythromycin MIC at 32 ug/ml by checkerboard titration method (reference value: 64 ug/ml); conditions: dose 32.0 µg/ml
T1 sequence (whole entry): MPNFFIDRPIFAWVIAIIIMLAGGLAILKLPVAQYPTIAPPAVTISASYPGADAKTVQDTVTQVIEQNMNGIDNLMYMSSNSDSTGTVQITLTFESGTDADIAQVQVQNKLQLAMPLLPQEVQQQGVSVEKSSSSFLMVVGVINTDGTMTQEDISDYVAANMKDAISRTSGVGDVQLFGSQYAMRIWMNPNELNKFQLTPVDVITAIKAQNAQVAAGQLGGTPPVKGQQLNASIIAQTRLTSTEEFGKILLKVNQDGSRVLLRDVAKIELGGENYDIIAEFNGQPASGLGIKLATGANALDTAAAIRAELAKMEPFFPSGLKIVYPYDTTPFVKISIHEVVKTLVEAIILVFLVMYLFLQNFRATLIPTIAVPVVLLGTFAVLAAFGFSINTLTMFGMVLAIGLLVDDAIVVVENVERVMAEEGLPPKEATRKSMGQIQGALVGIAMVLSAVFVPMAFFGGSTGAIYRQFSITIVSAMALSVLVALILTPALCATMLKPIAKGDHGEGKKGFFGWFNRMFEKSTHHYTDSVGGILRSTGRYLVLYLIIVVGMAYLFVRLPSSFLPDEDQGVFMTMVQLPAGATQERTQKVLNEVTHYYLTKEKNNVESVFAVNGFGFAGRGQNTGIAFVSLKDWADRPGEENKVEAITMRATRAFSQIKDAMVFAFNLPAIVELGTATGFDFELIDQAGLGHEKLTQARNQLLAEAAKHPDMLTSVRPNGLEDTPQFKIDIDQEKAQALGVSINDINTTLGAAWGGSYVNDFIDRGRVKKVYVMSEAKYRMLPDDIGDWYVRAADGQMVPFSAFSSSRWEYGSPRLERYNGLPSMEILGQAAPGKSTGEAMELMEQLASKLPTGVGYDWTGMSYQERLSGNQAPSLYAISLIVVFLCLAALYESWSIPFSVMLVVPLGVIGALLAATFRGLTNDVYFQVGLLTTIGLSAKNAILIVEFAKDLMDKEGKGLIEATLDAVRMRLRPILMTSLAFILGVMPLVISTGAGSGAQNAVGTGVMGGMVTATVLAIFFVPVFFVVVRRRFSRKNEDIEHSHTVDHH

[2] = target: T1, Multidrug efflux pump subunit AcrB (Escherichia coli (strain K12)); experiment: Inhibition of AcrB in multidrug-resistant Escherichia coli BW25113 assessed as potentiation of levofloxacin-induced antibacterial activity by measuring levofloxacin MIC at 8 ug/ml by checkerboard titration method (reference value: 0.06 ug/ml); conditions: dose 8.0 µg/ml
[3] = target: T1, Multidrug efflux pump subunit AcrB (Escherichia coli (strain K12)); conditions: Escherichia coli BW25113; dose 64.0 µg/ml
[4] = target: T1, Multidrug efflux pump subunit AcrB (Escherichia coli (strain K12)); experiment: Inhibition of AcrB in multidrug-resistant Escherichia coli BW25113 assessed as potentiation of levofloxacin-induced antibacterial activity by measuring levofloxacin MIC at 16 ug/ml by checkerboard titration method (reference value: 0.06 ug/ml); conditions: dose 16.0 µg/ml
Cell membrane [5] = experiment: Induction of outer membrane permeabilization in wild type Escherichia coli BW25113 assessed as increase in nitrocefin hydrolysis at 128 ug/ml in presence of CCCP by spectroscopic analysis; conditions: dose 128 µg/ml
Summary of the method: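 Intact E. coli were treated with 10 μM CCCP to block nitrocefin efflux, then given compound, nothing, or polymyxin B as permeabilizer control. Nitrocefin was added, and hydrolysis by periplasmic β-lactamase was followed as the rise in absorbance at 490 nm. Duplicate experiments were run on different days.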

[6] = target: T1, Multidrug efflux pump subunit AcrB (Escherichia coli (strain K12)); experiment: Inhibition of AcrB in multidrug-resistant Escherichia coli BW25113 assessed as potentiation of tetraphenylphosphonium-induced antibacterial activity by measuring tetraphenylphosphonium MIC at 16 ug/ml by checkerboard titration method (reference value: 1024 ug/ml); conditions: dose 16.0 µg/ml
[7] = target: T1, Multidrug efflux pump subunit AcrB (Escherichia coli (strain K12)); conditions: Escherichia coli BW25113; dose 16.0 µg/ml
[8] = target: T1, Multidrug efflux pump subunit AcrB (Escherichia coli (strain K12)); experiment: Inhibition of AcrB in multidrug-resistant Escherichia coli BW25113 assessed as potentiation of tetraphenylphosphonium-induced antibacterial activity by measuring tetraphenylphosphonium MIC at 8 ug/ml by checkerboard titration method (reference value: 1024 ug/ml); conditions: dose 8.0 µg/ml
[9] = target: T1, Multidrug efflux pump subunit AcrB (Escherichia coli (strain K12)); experiment: Inhibition of AcrB in Escherichia coli BW25113 assessed as reduction in glucose-induced nile red efflux at 50 uM preincubated for 15 mins followed by nile red addition and incubated for 3 hrs in shaker in presence of CCCP by fluorimetric analysis; conditions: time 3.25 hrs
Summary of the method: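 Wild-type and AcrB-deleted cells were preloaded with Nile Red, with or without compound. Fluorescence was recorded, and efflux was triggered at 100 s with 0.2% glucose. Traces were compared with the deletion-strain level. Triplicate experiments used different cell batches.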

[10] = target: T1, Multidrug efflux pump subunit AcrB (Escherichia coli (strain K12)); experiment: Inhibition of AcrB in multidrug-resistant Escherichia coli BW25113 assessed as potentiation of chloramphenicol-induced antibacterial activity by measuring chloramphenicol MIC at 32 ug/ml by checkerboard titration method (reference value: 8 ug/ml); conditions: dose 32.0 µg/ml
[11] = target: T1, Multidrug efflux pump subunit AcrB (Escherichia coli (strain K12)); experiment: Inhibition of AcrB in multidrug-resistant Escherichia coli BW25113 assessed as potentiation of chloramphenicol-induced antibacterial activity by measuring chloramphenicol MIC at 16 ug/ml by checkerboard titration method (reference value: 8 ug/ml); conditions: dose 16.0 µg/ml
[12] = Toxicity in multidrug-resistant Escherichia coli BW25113 harboring AcrB deletion mutant assessed as growth inhibition by two-fold broth dilution method
[13] = target: T1, Multidrug efflux pump subunit AcrB (Escherichia coli (strain K12)); experiment: Inhibition of AcrB in multidrug-resistant Escherichia coli BW25113 assessed as potentiation of erythromycin-induced antibacterial activity by measuring erythromycin MIC at 16 ug/ml by checkerboard titration method (reference value: 64 ug/ml); conditions: dose 16.0 µg/ml
[14] = target: T1, Multidrug efflux pump subunit AcrB (Escherichia coli (strain K12)); conditions: Escherichia coli BW25113; dose 8.0 µg/ml
[15] = target: T1, Multidrug efflux pump subunit AcrB (Escherichia coli (strain K12)); experiment: Inhibition of AcrB in multidrug-resistant Escherichia coli BW25113 assessed as potentiation of erythromycin-induced antibacterial activity by measuring erythromycin MIC at 8 ug/ml by checkerboard titration method (reference value: 64 ug/ml); conditions: dose 8.0 µg/ml
[16] = target: T1, Multidrug efflux pump subunit AcrB (Escherichia coli (strain K12)); conditions: Escherichia coli BW25113; dose 128.0 µg/ml
[17] = target: T1, Multidrug efflux pump subunit AcrB (Escherichia coli (strain K12)); experiment: Inhibition of AcrB in multidrug-resistant Escherichia coli BW25113 assessed as potentiation of chloramphenicol-induced antibacterial activity by measuring chloramphenicol MIC at 8 ug/ml by checkerboard titration method (reference value: 8 ug/ml); conditions: dose 8.0 µg/ml
[18] = target: T1, Multidrug efflux pump subunit AcrB (Escherichia coli (strain K12)); experiment: Inhibition of AcrB in multidrug-resistant Escherichia coli BW25113 assessed as potentiation of tetraphenylphosphonium-induced antibacterial activity by measuring tetraphenylphosphonium MIC at 32 ug/ml by checkerboard titration method (reference value: 1024 ug/ml); conditions: dose 32.0 µg/ml
[19] = target: T1, Multidrug efflux pump subunit AcrB (Escherichia coli (strain K12)); conditions: Escherichia coli BW25113; dose 32.0 µg/ml
[20] = target: T1, Multidrug efflux pump subunit AcrB (Escherichia coli (strain K12)); experiment: Inhibition of AcrB in multidrug-resistant Escherichia coli BW25113 assessed as potentiation of levofloxacin-induced antibacterial activity by measuring levofloxacin MIC at 32 ug/ml by checkerboard titration method (reference value: 0.06 ug/ml); conditions: dose 32.0 µg/ml
Cell membrane [21] = experiment: Induction of inner membrane permeabilization in wild type Escherichia coli BW25113 assessed as perturbation of proton motive force at 32 ug/ml measured after 10 mins in presence of CCCP and glucose by Di0C2(3) probe based fluorescence assay; conditions: escherichia coli bw25113, 10 min, dose 32 µg/ml
Summary of the method: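 Cell suspensions were left untreated or exposed to 8-128 µg/mL compound for 10 min. DiOC₂(3) was then added and fluorescence followed to a plateau. Cells were re-energized with 0.5% glucose, and the rise in fluorescence was read as membrane-potential build-up. CCCP was added last to dissipate the potential.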

[22] = Toxicity in multidrug-resistant Escherichia coli BW25113 assessed as growth inhibition by two-fold broth dilution method

With c1ccc([P+](c2ccccc2)(c2ccccc2)c2ccccc2)cc1 [TETRAPHENYLPHOSPHONIUM] as the compound, how does the MIC (Escherichia coli) read?
The MIC was 32 µg/mL.

Which results are given for CC1(C)CCc2c(-c3nnco3)cc3c(OCc4ccc(F)cc4)cccc3c2O1?
MIC [1]: 32 µg/mL; MIC [2]: 0.06 µg/mL; MIC [3]: 16 µg/mL (≈ 39.6 µM); MIC [4]: 0.06 µg/mL; Activity (Cell membrane [5]): Not Active; MIC [6]: 512 µg/mL; MIC [7]: 16 µg/mL (≈ 39.6 µM); MIC [8]: 1020 µg/mL; inhibition [9]: Active; MIC [10]: 8 µg/mL; MIC [11]: 8 µg/mL; MIC [12]: 64 µg/mL (≈ 158 µM); MIC [13]: 64 µg/mL; MIC [14]: 16 µg/mL (≈ 39.6 µM); MIC [15]: 64 µg/mL; MIC [16]: 16 µg/mL (≈ 39.6 µM); MIC [17]: 8 µg/mL; MIC [18]: 512 µg/mL; MIC [19]: 16 µg/mL (≈ 39.6 µM); MIC [20]: 0.06 µg/mL; Activity (Cell membrane [21]): Not Active; MIC [22]: 64 µg/mL (≈ 158 µM)

For CO[C@H]1/C=C/O[C@@]2(C)Oc3c(C)c(O)c4c(O)c(c(/C=N/N5CCN(C)CC5)c(O)c4c3C2=O)NC(=O)/C(C)=C\C=C\[C@H](C)[C@H](O)[C@@H](C)[C@@H](O)[C@@H](C)[C@H](OC(C)=O)[C@@H]1C [RIFAMPIN], which MIC (Escherichia coli) is on record?
Its MIC is 16 µg/mL (≈ 19.4 µM).

For C[C@H]1COc2c(N3CCN(C)CC3)c(F)cc3c(=O)c(C(=O)O)cn1c23.C[C@H]1COc2c(N3CCN(C)CC3)c(F)cc3c(=O)c(C(=O)O)cn1c23.O [LEVOFLOXACIN], which MIC (Escherichia coli) is on record?
Its MIC is 0.04 µg/mL.
